Measured values from ChEMBL document CHEMBL4406800, “Discovery of Potent Protease-Activated Receptor 4 Antagonists with in Vivo Antithrombotic Efficacy” (J Med Chem, 2019).

Experiments:
[1] = Stability in human liver microsomes assessed as parent compound remaining measured after 10 mins; format: ADME, Microsome; settings: liver microsomes, read-out: Stability
[2] = Stability in rat liver microsomes assessed as parent compound remaining measured after 10 mins; format: ADME, Microsome; settings: read-out: Stability
[3] = Clearance in rat at 2 mg/kg, po or 0.5 mg/kg, iv administered as infusion for 10 mins; format: ADME, organism-based; settings: in vivo
[4] = Half life in rat at 2 mg/kg, po or 0.5 mg/kg, iv administered as infusion for 10 mins; format: ADME, organism-based; settings: in vivo
[5] = Oral bioavailability in rat at 2 mg/kg; format: ADME, organism-based; settings: in vivo
In short: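 Rat dosing: iv 0.5 mpk as a 10 min infusion in 25/75 propylene glycol/PEG400 at 2 ml/kg. po 2 mpk in 5/5/90 EtOH/TPGS/PEG300 at 5 mL/kg.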

[6] = molecular target: T1, Proteinase-activated receptor 4 (Homo sapiens) (UniProt Q96RI0); experiment: Displacement of [3H]BMS-986120 from His-tagged human PAR4 expressed in HEK293 cell membranes assessed as association rate constant
T1 sequence (whole entry): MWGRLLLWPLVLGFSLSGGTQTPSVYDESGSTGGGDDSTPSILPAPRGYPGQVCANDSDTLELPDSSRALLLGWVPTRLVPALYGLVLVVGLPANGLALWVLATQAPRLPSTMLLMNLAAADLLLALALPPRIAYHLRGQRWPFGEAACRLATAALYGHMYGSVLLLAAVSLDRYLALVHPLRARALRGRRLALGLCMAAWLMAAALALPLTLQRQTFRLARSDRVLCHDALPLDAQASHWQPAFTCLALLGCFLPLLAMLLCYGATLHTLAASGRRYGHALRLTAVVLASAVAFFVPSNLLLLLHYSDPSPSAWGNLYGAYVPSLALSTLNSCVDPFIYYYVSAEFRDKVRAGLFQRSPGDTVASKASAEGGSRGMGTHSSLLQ
In short: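 HEK293 membranes expressing PAR4. Association kinetics measured; values are mean ± standard deviation, n = 3.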

[7] = molecular target: T1, Proteinase-activated receptor 4 (Homo sapiens); experiment: Displacement of [3H]BMS-986120 from His-tagged human PAR4 expressed in HEK293 cell membranes assessed as dissociation rate constant measured after 2 hrs
[8] = Half life in mouse liver microsomes; format: ADME, Microsome
[9] = Half life in dog liver microsomes; format: ADME, Canis lupus familiaris, Microsome
[10] = Half life in monkey liver microsomes; format: ADME, Macaca mulatta, Microsome; settings: rhesus monkey
[11] = molecular target: CYP450 (isoform not stated) (Homo sapiens, UniProt P04798+P05177+P05181+P08684+P10632+P10635+P11509+P11712+P13584+P20813+P20815+P20853+P24462+P24903+P33260+P33261+P51589+P78329+P98187+Q02928+Q08477+Q16678+Q16696+Q5TCH4+Q6VVX0+Q7Z449+Q8TAV3+Q96SQ9+Q9HB55); experiment: Inhibition of CYP450 in human liver microsomes; format: ADME
[12] = molecular target: T2, Nuclear receptor subfamily 1 group I member 2 (Homo sapiens, UniProt O75469); experiment: Activation of human PXR; format: ADME
T2 sequence (O75469 whole entry): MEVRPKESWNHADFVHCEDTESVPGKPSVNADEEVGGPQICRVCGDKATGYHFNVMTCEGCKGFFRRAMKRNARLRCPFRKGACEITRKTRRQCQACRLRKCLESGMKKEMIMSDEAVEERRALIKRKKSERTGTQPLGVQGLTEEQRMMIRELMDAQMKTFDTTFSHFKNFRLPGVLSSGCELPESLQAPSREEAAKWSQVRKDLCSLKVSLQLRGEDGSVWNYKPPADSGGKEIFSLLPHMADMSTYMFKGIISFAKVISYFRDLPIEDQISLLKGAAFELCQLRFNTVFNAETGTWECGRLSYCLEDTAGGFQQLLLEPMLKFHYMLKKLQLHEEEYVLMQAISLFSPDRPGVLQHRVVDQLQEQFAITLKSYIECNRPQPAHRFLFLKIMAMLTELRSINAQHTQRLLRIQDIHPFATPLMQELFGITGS

[13] = molecular target: hERG (KCNH2) (Homo sapiens, UniProt Q12809); experiment: Inhibition of human ERG at 10 uM by patch clamp method
[14] = Protein binding in human plasma; format: ADME, cell-free; settings: read-out: PPB (converted)
[15] = Protein binding in rat plasma; format: ADME, cell-free; settings: read-out: PPB (converted)
[16] = Protein binding in mouse plasma; format: ADME, cell-free; settings: read-out: PPB (converted)
[17] = Protein binding in dog plasma; format: ADME, cell-free, Canis lupus familiaris; settings: read-out: PPB
[18] = Protein binding in monkey plasma; format: ADME, cell-free, Macaca mulatta; settings: rhesus monkey, read-out: PPB
[19] = molecular target: T3, Proteinase-activated receptor 1 (Homo sapiens, UniProt P25116); experiment: Antagonist activity at PAR1 in human platelet rich plasma assessed as inhibition of SFFLRR-induced platelet aggregation preincubated for 5 mins followed by SFFLRR addition
T3 sequence (P25116 whole entry): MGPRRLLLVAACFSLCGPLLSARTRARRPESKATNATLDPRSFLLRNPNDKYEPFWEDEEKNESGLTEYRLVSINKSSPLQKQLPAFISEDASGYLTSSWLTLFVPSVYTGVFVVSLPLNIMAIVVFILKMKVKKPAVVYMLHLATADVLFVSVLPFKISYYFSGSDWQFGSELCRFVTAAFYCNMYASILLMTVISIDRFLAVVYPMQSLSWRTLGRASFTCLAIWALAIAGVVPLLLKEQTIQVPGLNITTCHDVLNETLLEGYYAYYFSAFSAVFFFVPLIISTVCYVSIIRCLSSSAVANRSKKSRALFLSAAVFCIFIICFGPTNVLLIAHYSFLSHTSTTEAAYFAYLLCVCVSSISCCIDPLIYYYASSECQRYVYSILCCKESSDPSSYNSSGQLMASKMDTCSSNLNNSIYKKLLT

[20] = Clearance in dog at 2 mg/kg, po or 0.5 mg/kg, iv administered as infusion for 10 mins; format: ADME, organism-based, Canis lupus familiaris; settings: in vivo
In short: (§1)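 Dog and monkey dosing: iv 0.5 mpk as a 10 min infusion in PEG400 at 0.8 ml/kg. po 2 mpk in 40/60 TPGS/PEG400 at 0.5 mL/kg.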

[21] = Half life in dog at 2 mg/kg, po or 0.5 mg/kg, iv administered as infusion for 10 mins; format: ADME, organism-based, Canis lupus familiaris; settings: in vivo; in short: as §1
[22] = Oral bioavailability in dog at 2 mg/kg; format: ADME, organism-based, Canis lupus familiaris; settings: in vivo; in short: as §1
[23] = Clearance in monkey at 2 mg/kg, po or 0.5 mg/kg, iv administered as infusion for 10 mins; format: ADME, organism-based, Macaca mulatta; settings: rhesus monkey, in vivo; in short: as §1
[24] = Half life in monkey at 2 mg/kg, po or 0.5 mg/kg, iv administered as infusion for 10 mins; format: ADME, organism-based, Macaca mulatta; settings: rhesus monkey, in vivo; in short: as §1
[25] = Oral bioavailability in monkey at 2 mg/kg; format: ADME, organism-based, Macaca mulatta; settings: rhesus monkey, in vivo; in short: as §1
[26] = tested on: Cynomolgus monkey; experiment: Antithrombotic activity in cynomolgus monkey electrolytic carotid artery thrombosis assessed as reduction in thrombus weight administered via oral gavage measured after 1.5 hrs; format: functional, organism-based; settings: Macaca fascicularis
In short: (§2)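 Monkeys retired from earlier studies after a washout of at least 4 weeks, randomized to vehicle (n=8) or 0.4, 2 or 10 mg/kg (n=7 each). Dosed by oral gavage in 40/60 w/w TPGS/PEG400 at 2 ml/kg. Anesthetized and surgically prepared 1.5 h post-dose. Thrombosis and bleeding time measured in the same animal.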

[27] = tested on: Cynomolgus monkey; experiment: Antithrombotic activity in cynomolgus monkey electrolytic carotid artery thrombosis assessed as reduction in thrombus weight at 0.4 mg/kg, po administered via gavage measured after 1.5 hrs relative to control; format: functional, Macaca fascicularis; set-up: scale not given: the % may be the effect or the level left; in short: as §2
[28] = tested on: Cynomolgus monkey; experiment: Antithrombotic activity in cynomolgus monkey electrolytic carotid artery thrombosis assessed as reduction in thrombus weight at 2 mg/kg, po administered via gavage measured after 1.5 hrs relative to control; format: functional, Macaca fascicularis; set-up: scale not given: the % may be the effect or the level left; in short: as §2
[29] = tested on: Cynomolgus monkey; experiment: Antithrombotic activity in cynomolgus monkey electrolytic carotid artery thrombosis assessed as reduction in thrombus weight at 10 mg/kg, po administered via gavage measured after 1.5 hrs relative to control; format: functional, Macaca fascicularis; set-up: scale not given: the % may be the effect or the level left; in short: as §2
[30] = Toxicity in cynomolgus monkey assessed as prolongation of kidney bleeding time at 10 mg/kg, po administered via gavage measured up to 20 mins; format: organism-based, Macaca fascicularis; settings: in vivo
In short: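 Oral gavage at 10 mg/kg or vehicle (40/60 w/w TPGS/PEG400, 2 ml/kg) to monkeys, anesthetized 1.5 h later. Bleeding time taken by renal cortex incision: time until bleeding stopped with no re-bleeding for 30 s, monitored up to 20 min, done in triplicate.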

Chain of hERG (KCNH2) (Q12809 whole entry): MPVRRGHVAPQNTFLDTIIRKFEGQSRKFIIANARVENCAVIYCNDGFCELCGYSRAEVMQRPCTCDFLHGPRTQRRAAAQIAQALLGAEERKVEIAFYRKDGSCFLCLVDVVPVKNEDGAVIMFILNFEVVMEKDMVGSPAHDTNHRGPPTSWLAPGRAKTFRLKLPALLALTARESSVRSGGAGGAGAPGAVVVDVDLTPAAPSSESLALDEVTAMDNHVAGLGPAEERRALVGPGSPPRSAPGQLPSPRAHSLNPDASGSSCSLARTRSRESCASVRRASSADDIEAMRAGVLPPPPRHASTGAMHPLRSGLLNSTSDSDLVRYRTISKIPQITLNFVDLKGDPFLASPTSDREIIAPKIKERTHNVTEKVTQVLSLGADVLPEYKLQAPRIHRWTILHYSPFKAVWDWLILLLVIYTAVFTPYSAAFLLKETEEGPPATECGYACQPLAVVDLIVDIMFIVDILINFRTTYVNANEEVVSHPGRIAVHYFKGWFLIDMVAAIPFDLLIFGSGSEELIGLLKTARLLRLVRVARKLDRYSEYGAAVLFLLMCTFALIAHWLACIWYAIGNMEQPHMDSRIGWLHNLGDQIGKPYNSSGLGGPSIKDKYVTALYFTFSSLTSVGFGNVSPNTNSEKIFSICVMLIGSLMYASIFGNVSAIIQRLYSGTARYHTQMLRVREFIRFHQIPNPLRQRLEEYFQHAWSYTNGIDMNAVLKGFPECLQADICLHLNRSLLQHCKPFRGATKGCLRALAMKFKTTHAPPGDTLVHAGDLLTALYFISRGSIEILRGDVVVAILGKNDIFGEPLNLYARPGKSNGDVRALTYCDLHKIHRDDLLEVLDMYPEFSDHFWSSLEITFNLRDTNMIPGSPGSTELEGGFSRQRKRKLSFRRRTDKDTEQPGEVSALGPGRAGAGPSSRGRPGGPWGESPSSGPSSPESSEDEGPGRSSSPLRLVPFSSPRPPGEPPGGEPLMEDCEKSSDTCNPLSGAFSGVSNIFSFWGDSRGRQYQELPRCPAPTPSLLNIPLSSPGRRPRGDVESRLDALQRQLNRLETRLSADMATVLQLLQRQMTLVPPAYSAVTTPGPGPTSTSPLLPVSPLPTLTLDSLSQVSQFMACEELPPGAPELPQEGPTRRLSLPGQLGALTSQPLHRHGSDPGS

COc1cc(OCc2cccc(OCc3ccccc3)c2)c2cc(-c3cn4nc(OC)sc4n3)oc2c1
remaining at 10 min [1]: 85% | remaining at 10 min [2]: 76% | clearance [3]: 10 mL/min/kg | half-life [4]: 6.9 h | bioavailability [5]: 11% | K [6]: 66700 M⁻¹ s⁻¹ | K [7]: 0.013 min⁻¹ | half-life [8]: 2 h | half-life [9]: 1.67 h | half-life [10]: 0.8 h | IC50 [11]: > 40 µM | EC50 [12]: > 50 µM | inhibition at 10 µM [13]: ≤ 10% | fraction unbound [14]: 0.004 | fraction unbound [15]: 0.002 | fraction unbound [16]: 0.005 | fraction unbound [17]: ≤ 0.002 | fraction unbound [18]: < 0.002 | IC50 [19]: > 30 µM | clearance [20]: 1.6 mL/min/kg | half-life [21]: 7 h | bioavailability [22]: 26% | clearance [23]: 5.2 mL/min/kg | half-life [24]: 6.2 h | bioavailability [25]: 11% | Activity [26]: Dose-dependent effect | Activity [27]: 9% | Activity [28]: 38% | Activity [29]: 38% | Activity [30]: Non-Toxic
